Laboratory results as given in ChEMBL document CHEMBL5120741, “Small molecule-mediated induction of endoplasmic reticulum stress in cancer cells” (RSC Med Chem, 2021).
pIC50: −log10 of the molar value. Active and inactive are the calls of the source. The rule behind the calls is not given here.

Key:
HeLa [1] = experiment: Cytotoxicity against human HeLa cells assessed as cell killing at 30 uM after 24 hrs by MTT assay
HeLa [2] = experiment: Cytotoxicity against human HeLa cells assessed as cell viability after 24 hrs by MTT assay; format: functional, cell-based
Outline: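 HeLa cells from NCCS incubated 24 h with compound across a concentration range (single-point screen at 30 μM); viability read by MTT assay; IC50 from dose-response; significance by two-way ANOVA.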

HeLa [3] = experiment: Induction of ERstress in human HeLa cells assessed as increase in lipid level measured after 24 hrs by Oil-red-O staining analysis; format: functional, cell-based
Outline: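 Lipid content: HeLa cells exposed 24 h, stained with Oil Red O plus DAPI for nuclei, viewed by confocal microscopy against untreated control.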

HeLa [4] = experiment: Induction of autophagy in human HeLa cells assessed as increase in LC3B level measured after 24 hrs by confocal microscopic analysis relative to control; format: functional
Outline: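 HeLa cells treated 24 h, fixed in paraformaldehyde, permeabilized with 0.1% Tween-20 buffer, anti-LC3B primary 4 h, Alexa Fluor 488 secondary, DAPI nuclei; confocal imaging, green signal as fold over control.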

[5] = Induction of ERstress in human HeLa cells assessed as increase in BiP expression level measured after 24 hrs by Western blot analysis relative to control; format: functional
Outline: (§1)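 HeLa cells treated 24 h, lysed, proteins separated by gel electrophoresis and immunoblotted for BiP, CHOP, IRE1α, PERK or caspase-12; expression given as fold change over untreated control.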

[6] = Drug uptake in endoplasmic reticulum of human HeLa cells at 5 uM measured after 3 and 6 hrs by ER-tarcker dye based laser confocal microscopy; format: ADME, subcellular
Outline: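 HeLa cells given 5 μM compound (intrinsically green fluorescent) for 3 h and 6 h, ER counterstained with ER-Tracker Red, imaged by confocal laser scanning microscopy; colocalization quantified as Pearson's and Mander's coefficients.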

HeLa [7] = experiment: Induction of autophagy in human HeLa cells assessed as increase in beclin level measured after 24 hrs by Western blot analysis relative to control; format: functional
Outline: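 Western blot: HeLa cells treated 24 h, lysed, proteins resolved by gel electrophoresis and probed for Beclin; fold change versus untreated cells.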

HeLa [8] = experiment: Induction of autophagy in human HeLa cells assessed as increase in beclin level measured after 24 hrs by confocal microscopic analysis relative to control; format: functional
Outline: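 Immunofluorescence: HeLa cells treated 24 h, anti-Beclin primary then Alexa Fluor 594 secondary, DAPI counterstain; confocal microscopy, red signal as fold versus untreated control.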

HeLa [9] = experiment: Induction of apoptosis in human HeLa cells assessed as increase in late apoptotic cells level measured after 24 hrs by annexin-V-PI staining based flow cytometry (reference value: 0.08%); format: functional
Outline: (§2)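 Apoptosis by flow cytometry: HeLa cells treated 24 h alone or with 50 μM chloroquine, stained with Annexin V-FITC and propidium iodide; early and late apoptotic fractions reported as % cells.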

HeLa [10] = experiment: Induction of autophagy in human HeLa cells assessed as increase in LC3-1 level measured after 24 hrs by Western blot analysis relative to control; format: functional
Outline: (§3)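 HeLa cells (NCCS) exposed to compound for 24 h, then lysed; cellular proteins resolved by gel electrophoresis and immunoblotted for LC3-I, LC3-II and Beclin. Band levels expressed as fold change versus untreated control cells. The LC3-I/LC3-II ratio is taken from the same blots and also expressed as fold over control.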

HeLa [11] = experiment: Induction of autophagy in human HeLa cells assessed as increase in LC3-I/LC3-II ratio level measured after 24 hrs by Western blot analysis relative to control; format: functional
Outline: as §3

HeLa [12] = experiment: Induction of apoptosis in human HeLa cells assessed as increase in early apoptotic cells level measured after 24 hrs in presence of 50 uM of chloroquine by annexin-V-PI staining based flow cytometry (reference value: 1.26%); format: functional
Outline: as §2

[13] = Induction of ERstress in human HeLa cells assessed as increase in CHOP expression level measured after 24 hrs by Western blot analysis relative to control; format: functional
Outline: as §1

HeLa [14] = experiment: Induction of autophagy in human HeLa cells assessed as increase in LC3-II level measured after 24 hrs by Western blot analysis relative to control; format: functional
Outline: as §3

[15] = Induction of ERstress in human HeLa cells assessed as increase in PERK expression level measured after 24 hrs by Western blot analysis relative to control; format: functional
Outline: as §1

HeLa [16] = experiment: Induction of apoptosis in human HeLa cells assessed as increase in early apoptotic cells level measured after 24 hrs by annexin-V-PI staining based flow cytometry (reference value: 1.26%); format: functional
Outline: as §2

[17] = Induction of ERstress in human HeLa cells assessed as increase in caspase-12 expression level measured after 24 hrs by Western blot analysis relative to control; format: functional
Outline: as §1

[18] = Induction of ERstress in human HeLa cells assessed as increase in CHOP expression level measured after 24 hrs by confocal microscopic analysis relative to control; format: functional
Outline: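 After 24 h treatment, HeLa cells probed with anti-CHOP primary antibody (4 h), then Alexa Fluor 594 secondary; nuclei DAPI-stained; confocal imaging, red signal expressed as fold over untreated cells.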

[19] = Induction of ERstress in human HeLa cells assessed as increase in IRE1-alpha expression level measured after 24 hrs by Western blot analysis relative to control; format: functional
Outline: as §1

HeLa [20] = experiment: Induction of apoptosis in human HeLa cells assessed as increase in late apoptotic cells level measured after 24 hrs in presence of 50 uM of chloroquine by annexin-V-PI staining based flow cytometry (reference value: 0.08%); format: functional
Outline: as §2

With COc1ccc(S(=O)(=O)N/N=C/c2c[nH]c3cc(Br)ccc23)cc1 the cell killing at 30 µM (HeLa [1]) was > 60% and the pIC50 (HeLa [2]) was 4.72.

For O=S(=O)(N/N=C/c1c[nH]c2cc(Br)ccc12)c1ccc(Br)cc1, the cell killing at 30 µM (HeLa [1]) was > 60%, the Activity (HeLa [3]) was “Active” and the pIC50 (HeLa [2]) was 4.80. The Activity (HeLa [4]) was “Active”.

With CN(C)c1cccc2c(S(=O)(=O)N/N=C/c3c[nH]c4cc(Br)ccc34)cccc12 the “fold change (FC)” value [5] was 1.6, the cell killing at 30 µM (HeLa [1]) was > 60% and the Drug uptake [6] was “Active”. The Activity (HeLa [3]) was “Active”, the “fold change (FC)” value (HeLa [7]) was 2 and the “fold change (FC)” value (HeLa [8]) was 8. The Activity (HeLa [9]) was 17.8%, the “fold change (FC)” value (HeLa [10]) was 2.6 and the “fold change (FC)” value (HeLa [11]) was 3.8. The Activity (HeLa [12]) was 28.6%, the pIC50 (HeLa [2]) was 5.05 and the “fold change (FC)” value [13] was 1.6. For the same molecule, the “fold change (FC)” value (HeLa [14]) was 10, the “fold change (FC)” value [15] was 1.6 and the “fold change (FC)” value (HeLa [4]) was 5. For the same molecule, the Activity (HeLa [16]) was 64.6%, the “fold change (FC)” value [17] was 1.4 and the “fold change (FC)” value [18] was 1.7. The “fold change (FC)” value [19] was 1.8 and the Activity (HeLa [20]) was 62%.

For O=S(=O)(N/N=C/c1c[nH]c2cc(Br)ccc12)c1ccc(Cl)cc1, the cell killing at 30 µM (HeLa [1]) was > 60% and the pIC50 (HeLa [2]) was 4.74.
